Active and inactive are the calls of the source. The calls are words filed in the database; no cut-off is given here.
Legend:
[1] = Drug localization in endoplasmic reticulum of human A549 cells at 1 uM after 4 hrs by DiOC6(3) ER-tracker green based fluorescence microscopic method; assay type: ADME, subcellular; details: a549, 4 h
Summary of the method: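 A549 cells on coverslips at 1×10^4 cells/mL exposed to […] (so in the source) photosensitizer in complete medium for 4 h, washed, fixed in 4% paraformaldehyde 20 min, then probed 30 min at 37 °C with Mito-Tracker Green, Lyso-Tracker Blue or ER-Tracker Green; fluorescence microscopy, three repeats, minimal ambient light.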

[2] = Octanol/water partition coefficient, logP of compound by shake flask method; assay type: physicochemical
Summary of the method: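 Shake-flask method: equilibrium concentrations in octanol and water measured by UV-vis absorbance; log P taken as log of octanol/water concentration ratio (mg/L).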

[3] = Induction of ROS generation in DMF solution assessed as slope of the photodegradation rate of DPBF at 2 uM followed by irradiation measured every 10 secs by spectrophotometric analysis; assay type: functional
[4] = Dark toxicity in human A549 cells assessed as reduction in cell viability incubated under dark for 24 hrs measured after 48 hrs by MTT assay; assay type: cell-based; details: read-out: TC50
Summary of the method: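 A549 cells seeded at 5×10^4 cells/100 µL per well for 24 h, treated in the dark with […] (so in the source) for 24 h; MTT added 4 h, absorbance 570 nm, 48 h later; viability as OD treated/OD control; triplicate, mean ± SD.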

Mus musculus [5] = assay: Phototoxicity in ICR mouse assessed as ear weight at 0.45 mg/kg, iv followed by 10 mW/cm2 light irradiation for 10 mins at 5 days after drug challenge measured after 1 day of light irradiation (reference value: 12.9 +/- 1.4 mg); assay type: organism-based; details: in vivo
A549 [6] = assay: Photodynamic antitumor activity against human A549 cells xenografted in BALB/c nude mouse assessed as survival time at 0.3 mg/kg, iv incubated for 24 hrs followed by laser light irradiation at 120 J/cm2 measured up to 70 days; assay type: functional, organism-based
Summary of the method: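 Nude mice bearing A549 xenografts, 0.3 mg/kg drug i.v. then 650 nm laser 120 J/cm2 at 180 mW/cm2 after 24 h; survival shown as Kaplan-Meier with log-rank test, n = 5.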

A549 [7] = assay: Induction of apoptosis in human A549 cells assessed as early apoptotic cell incubated for 4 hrs under dark condition by annexin V-FITC and propidium iodide staining based flow cytometric analysis (reference value: 0.07%); details: a549, 4 h
A549 [8] = assay: Induction of apoptosis in human A549 cells assessed as early apoptotic cell in presence of 1J/cm2 light irradiation measured after 4 hrs by annexin V-FITC and propidium iodide staining based flow cytometric analysis (reference value: 0.07%); assay type: functional
Summary of the method: (§1)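 After PDT at 1 J/cm2, A549 cells collected 4 h later, stained with annexin V-FITC and propidium iodide per kit instructions; flow cytometry with at least 10,000 events per sample.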

[9] = Drug uptake in BALB/c nude mouse xenografted with A549 cells assessed as drug level in tumor tissue at 0.3 mg/kg, iv measured at 12 hrs by fluorescence assay; assay type: ADME, organism-based, Neoplasm; details: in vivo
Summary of the method: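 A549 tumor-bearing mice dosed via tail vein (1 mg/kg in methods; 0.3 mg/kg in text) at tumors ~150–170 mm3, n = 3; whole-body imaging 0–24 h; at 6 and 12 h mice killed, heart, liver, spleen, lung, kidney, brain, tumor imaged ex vivo, excitation 420 nm, emission 650 nm.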

A549 [10] = assay: Photodynamic antitumor activity against human A549 cells xenografted in BALB/c nude mouse assessed as vascular rupture at 0.3 mg/kg, iv incubated for 24 hrs followed by laser light irradiation at 120 J/cm2 measured 24 hrs post light irradiation by H and E staining based histopathological analysis; assay type: functional, organism-based
Summary of the method: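 Tumors from PDT-treated A549 xenograft mice (0.3 mg/kg i.v., 650 nm laser 120 J/cm2 at 24 h) excised, fixed in 4% formaldehyde in PBS, paraffin-embedded, sectioned, H&E stained.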

A549 [11] = assay: Induction of apoptosis in human A549 cells assessed as late apoptotic cell in presence of 1J/cm2 light irradiation measured after 4 hrs by annexin V-FITC and propidium iodide staining based flow cytometric analysis (reference value: 0.05%); assay type: functional; summary of the method: as §1
Cavia porcellus [12] = assay: Phototoxicity in guinea pig assessed as change in left ear weight 4.5 mg/kg, iv followed by 10 mW/cm2 light irradiation for 10 mins measured after 1 day of light irradiation (reference value: 39.2 +/- 1.8 mg); assay type: organism-based; details: in vivo
A549 [13] = assay: Photodynamic antitumor activity against human A549 cells xenografted in BALB/c nude mouse assessed as decrease in tumor weight at 0.3 mg/kg, iv followed by laser light irradiation at 120 J/cm2 measured after 14 days; assay type: functional
Summary of the method: (§2)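 Male BALB/c nude mice (5–6 weeks, 14–16 g) given 2×10^6 A549 cells s.c. in 0.2 mL PBS; at 6–7 mm tumors randomized into ten groups; drug via tail vein, 650 nm diode laser 120 J/cm2 at 180 mW/cm2 24 h later; caliper volume a×b²/2, followed 14 days.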

Mus musculus [14] = assay: Phototoxicity in ICR mouse assessed as change in skin of the backs 0.45 mg/kg, iv in presence of 10 mW/cm2 light irradiation for 10 mins upto 7 days measured after 1 day of light irradiation by H and E staining based microscopic analysis; assay type: organism-based; details: in vivo
Cavia porcellus [15] = assay: Phototoxicity in guinea pig assessed as change in right ear weight 4.5 mg/kg, iv followed by 10 mW/cm2 light irradiation for 10 mins measured after 1 day of light irradiation (reference value: 40.4 +/- 2.4 mg); assay type: organism-based; details: in vivo
Mus musculus [16] = assay: Phototoxicity in ICR mouse assessed as change in auricles 0.45 mg/kg, iv in presence of 10 mW/cm2 light irradiation for 10 mins upto 7 days measured after 1day of light irradiation by H and E staining based microscopic analysis; assay type: organism-based; details: in vivo
Mus musculus [17] = assay: Phototoxicity in ICR mouse assessed as ear weight at 0.45 mg/kg, iv followed by 10 mW/cm2 light irradiation for 10 mins at 3 days after drug challenge measured after 1 day of light irradiation (reference value: 12.8 +/- 1.5 mg); assay type: organism-based; details: in vivo
A549 [18] = assay: Induction of apoptosis in human A549 cells assessed as late apoptotic cell incubated for 4 hrs under dark condition by annexin V-FITC and propidium iodide staining based flow cytometric analysis (reference value: 0.05%); details: a549, 4 h
[19] = Therapeutic index, ratio of TC50 for human A549 cells under dark to IC50 for human A549 cells irradiated with 1 J/cm2 of 650 nanometer laser light; assay type: toxicity, cell-based; details: read-out: TI
Summary of the method: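 A549 cells (F-12K, 10% FBS, 37 °C, 5% CO2) seeded 24 h, then exposed to 0–10 photosensitizer for 24 h. Dark arm: MTT 48 h later. Light arm: 650 nm laser, 1 J/cm2 (25 mW/cm2, 40 s), then MTT. A570 viability relative to control, triplicate. Ratio = dark TC50 / irradiated IC50.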

Mus musculus [20] = assay: Phototoxicity in ICR mouse assessed as ear weight at 0.45 mg/kg, iv followed by 10 mW/cm2 light irradiation for 10 mins at 1 day after drug challenge measured after 1 day of light irradiation (reference value: 12.6 +/- 1.2 mg); assay type: organism-based; details: in vivo
A549 [21] = assay: Photodynamic antitumor activity against human A549 cells xenografted in BALB/c nude mouse assessed as increase in tumor tissue damage at 0.3 mg/kg, iv incubated for 24 hrs followed by laser light irradiation at 120 J/cm2 measured up to 14 days; assay type: functional, organism-based; summary of the method: as §2

CCCCOC(C)c1c(C)c2cc3nc(c4c5[nH]c(cc6nc(cc1[nH]2)C(C)=C6CC)c(C)c5C(=O)C4)[C@@H](CCC(=O)NCC(=O)CCC(=O)O)[C@@H]3C (some centres not stated)
Drug uptake [1]: Active
logP [2]: 2.36
K [3]: 0.0313 s⁻¹
CC50 at 24 h [4]: 2.01 µM
Activity (Mus musculus [5]): 13.5 mg
Activity (A549 [6]): Active
Activity (A549 [7]): 3.16%
Activity (A549 [8]): 2.07%
Drug uptake [9]: Active
Activity (A549 [10]): Active
Activity (A549 [11]): 83.88%
Activity (Cavia porcellus [12]): 42.3 mg
Activity (A549 [13]): 0.0138 g
Activity (Mus musculus [14]): Non-Toxic
Activity (Cavia porcellus [15]): 43.6 mg
Activity (Mus musculus [16]): Non-Toxic
Activity (Mus musculus [17]): 13.1 mg
Activity (A549 [18]): 4.78%
selectivity ratio [19]: 8.74
Activity (Mus musculus [20]): 12.9 mg
Activity (A549 [21]): Active

CCC1=C(C)c2cc3[nH]c(cc4nc(c5c6[nH]c(cc1n2)c(C)c6C(=O)C5)[C@@H](CCC(=O)NCC(=O)CCC(=O)O)[C@@H]4C)c(C)c3C(C)OCCO (some centres not stated)
Drug uptake [1]: Active
logP [2]: 1.59
K [3]: 0.027 s⁻¹
CC50 at 24 h [4]: 8.88 µM
Activity (Mus musculus [5]): 12.9 mg
Activity (A549 [6]): Active
Activity (A549 [7]): 4.63%
Activity (A549 [8]): 28.92%
Drug uptake [9]: Active
Activity (A549 [10]): Active
Activity (A549 [11]): 67.73%
Activity (Cavia porcellus [12]): 41.6 mg
Activity (A549 [13]): 0.0296 g
Activity (Mus musculus [14]): Non-Toxic
Activity (Cavia porcellus [15]): 41.9 mg
Activity (Mus musculus [16]): Non-Toxic
Activity (Mus musculus [17]): 13.2 mg
Activity (A549 [18]): 4.7%
selectivity ratio [19]: 8.97
Activity (Mus musculus [20]): 13.3 mg
Activity (A549 [21]): Active

— ChEMBL document CHEMBL4376862, “Synthesis and evaluation of novel chlorophyll a derivatives as potent photosensitizers for photodynamic therapy” (Eur J Med Chem, 2020)
